≈ marks a conversion by molar mass, not a printed value.
Test system: Mycobacterium tuberculosis
Experiment: Antituberculosis activity against Mycobacterium tuberculosis H37Rv after 4 weeks by agar slant proportion method
Format: functional
Conditions: for MIC: Mycobacterium tuberculosis, H37Rv, 672 h
Outline: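 M. tuberculosis H37Rv inoculated onto drug-containing slants at 105 bacilli per tube, then incubated 4 weeks at 37 °C (proportion method). MIC taken as the lowest concentration of compound giving no visible growth of the inoculated bacilli; reported in μg/mL.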

Compound: COc1ccc(NC(=S)N/N=C(\C)c2ccc(Br)cc2)cc1
- -logMIC: 0.097
- MIC: 0.8 µg/mL (≈ 2.11 µM)

Compound: C/C(=N\NC(=S)NNC(=O)c1cccnc1)c1ccc(Br)cc1
- -logMIC: -0.796
- MIC: 6.25 µg/mL (≈ 15.9 µM)

Compound: C/C(=N\NC(=S)Nc1ccc(I)cc1)c1ccc([N+](=O)[O-])cc1
- MIC: > 12.5 µg/mL

Compound: C/C(=N\NC(=S)Nc1ccccc1F)c1ccc(Br)cc1
- MIC: 3.12 µg/mL (≈ 8.52 µM)

Compound: C/C(=N\NC(=S)Nc1ccncc1C)c1ccc(Br)cc1
- MIC: > 12.5 µg/mL

Compound: NNC(=O)c1ccncc1 [ISONIAZID]
- MIC: 0.02 µg/mL (≈ 0.146 µM)

Compound: C/C(=N\NC(=S)Nc1ccc(Br)cc1)c1ccc([N+](=O)[O-])cc1
- -logMIC: -0.796
- MIC: 6.25 µg/mL (≈ 15.9 µM)

Compound: C/C(=N\NC(=S)Nc1cccc(C)c1)c1ccc([N+](=O)[O-])cc1
- MIC: > 12.5 µg/mL

Compound: C/C(=N\NC(=S)Nc1ccc(Br)cc1)c1ccc(Br)cc1
- -logMIC: 0.097
- MIC: 0.8 µg/mL (≈ 1.87 µM)

Compound: C/C(=N\NC(=S)Nc1ccc(I)cc1)c1ccc(Br)cc1
- -logMIC: 0.097
- MIC: 0.8 µg/mL (≈ 1.69 µM)

Compound: C/C(=N\NC(=S)NNc1ccc(C)cc1)c1ccc(Br)cc1
- MIC: 1.56 µg/mL (≈ 4.13 µM)

Compound: C/C(=N\NC(=S)Nc1cccc(Cl)c1Cl)c1ccc(Br)cc1
- -logMIC: 0.398
- MIC: 0.4 µg/mL (≈ 0.959 µM)

Compound: C/C(=N\NC(=S)Nc1cc(C)ccn1)c1ccc([N+](=O)[O-])cc1
- -logMIC: -0.494
- MIC: 3.12 µg/mL (≈ 9.47 µM)

Compound: C/C(=N\NC(=S)Nc1ccncc1)c1ccc(Br)cc1
- MIC: > 12.5 µg/mL

Compound: C/C(=N\NC(=S)Nc1ccccc1F)c1ccc([N+](=O)[O-])cc1
- MIC: > 12.5 µg/mL

Compound: CC(=O)C1(c2ccccc2)CCN(NC(=S)N/N=C(\C)c2ccc(Br)cc2)CC1
- -logMIC: 0.097
- MIC: 0.8 µg/mL (≈ 1.69 µM)

Compound: CC[C@@H](CO)NCCN[C@@H](CC)CO [ETHAMBUTOL]
- MIC: 0.1 µg/mL (≈ 0.489 µM)

Compound: C/C(=N\NC(=S)NN)c1ccc(Br)cc1
- MIC: > 12.5 µg/mL

Compound: COc1ccc(NC(=S)N/N=C(\C)c2ccc([N+](=O)[O-])cc2)cc1
- MIC: > 12.5 µg/mL

Compound: C/C(=N\NC(=S)Nc1cccc(Cl)c1Cl)c1ccc([N+](=O)[O-])cc1
- MIC: > 12.5 µg/mL

Compound: C/C(=N\NC(=S)Nc1cc(C)ccn1)c1ccc(Br)cc1
- -logMIC: 0.398
- MIC: 0.4 µg/mL (≈ 1.1 µM)

Compound: C/C(=N\NC(=S)Nc1ccccc1[N+](=O)[O-])c1ccc(Br)cc1
- -logMIC: 0.398
- MIC: 0.4 µg/mL (≈ 1.02 µM)

Compound: COc1ccc(NNC(=S)N/N=C(\C)c2ccc(Br)cc2)cc1
- -logMIC: -0.193
- MIC: 1.56 µg/mL (≈ 3.97 µM)

Compound: C/C(=N\NC(=S)NN1CCN(c2ccccc2Cl)CC1)c1ccc(Br)cc1
- MIC: 3.12 µg/mL (≈ 6.68 µM)
